Legend:
Assay type in all cases: in vivo, human
[1] = tested on: patients with untreated locally advanced or metastatic PDAC; test: Phase II safety and adverse events; details: for patients with dose reduced due to occurrence of AEs: n = 24, combination ivaltinostat + gemcitabine + erlotinib; for Anemia, Number of patients (%) / Anorexia, Number of patients (%) / Fatigue, Number of patients (%) / Febrile neutropenia, Number of patients (%) / Neutropenia, Number of patients (%) / Pneumonia, Number of patients (%) / Thrombocytopenia, Number of patients (%): treatment-related
Procedure, shortened: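 Patients on ivaltinostat 250 mg/m2 IV with gemcitabine 1000 mg/m2 IV (days 1, 8, 15) and erlotinib 100 mg/day orally, 28-day cycles. Vital signs, AEs, ADRs, serious AEs, ECG and clinical laboratory tests checked on days 1, 8 and 15 of each cycle. AEs graded by NCI CTCAE v4.0. Safety set: all patients given ≥1 dose.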

[2] = tested on: patients with untreated locally advanced or metastatic PDAC; test: Phase I 3 + 3 dose escalation; details: Level III: ivaltinostat 312.5 mg/m^2 + gemcitabine + erlotinib; four patients
Procedure, shortened: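 3 + 3 escalation: ivaltinostat IV from 187.5 to 250 or 312.5 mg/m2, plus gemcitabine 1000 mg/m2 IV on days 1, 8, 15 and erlotinib 100 mg/day orally in 28-day cycles. DLT graded by NCI CTC v4.0: grade 4 neutropenia ≥6 days, grade 3/4 thrombocytopenia with bleeding, grade 3 neutropenia with fever >38.5°C, or drug-related nonhematologic grade 3/4 toxicity. MTD: ≤1 DLT per six-patient cohort.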

[3] = Pharmacokinetic analysis of ivaltinostat in the phase I study; details: first day after single administration, mean
[4] = 24 subjects, ivaltinostat + gemcitabine + erlotinib

C#Cc1cccc(Nc2ncnc3cc(OCCOC)c(OCCOC)cc23)c1 [erlotinib, reference compound]
patients with dose reduced due to occurrence of AEs [1]: no patient received a reduced dose

Nc1ccn([C@@H]2O[C@H](CO)[C@@H](O)C2(F)F)c(=O)n1 [gemcitabine, reference compound]
patients with dose reduced due to occurrence of AEs [1]: 12.5%

CN(C)CCCNC(=O)/C(=C/CCCCC(=O)NO)COc1cccc2ccccc12 [ivaltinostat]
dose-limiting toxicity (DLT) [2]: A DLT, febrile neutropenia grade 3 | drop-out of the study due to intolerable AEs [1]: no cases | subjects with ADRs of grade 3 or 4 severity ([1]; 15 of 24 subjects): 62.5% | ADR: decreased appetite ([1]; 24 subjects): 11 events | ADR: decreased platelet count ([1]; 24 subjects): 15 events | ADR: nausea ([1]; 24 subjects): 10 events | ADR: rash ([1]; 24 subjects): 11 events | ADR: vomiting ([1]; 24 subjects): 10 events | ADRs with grade 3 or 4 severity ([1]; 24 subjects): 26 events | grade 5 (death) events ([1]; 24 subjects): no grade 5 (death) events | AEs reported [1, 4]: 218 events | adverse drug reactions (ADRs) [1, 4]: 114 events | patients with dose reduced due to occurrence of AEs [1]: 12.5% | treatment-related grade 3 or 4 anemia ([1]; n = 24, text): 16.7% | treatment-related grade 3 or 4 neutropenia ([1]; n = 24, text): 33.3% | treatment-related grade 3 or 4 thrombocytopenia ([1]; n = 24, text): 29.2% | Anemia, Number of patients (%) ([1]; Grade 3 (n = 24)): 4 (16.7) patients (%) | Anorexia, Number of patients (%) ([1]; Grade 3 (n = 24)): 2 (8.3) patients (%) | Fatigue, Number of patients (%) ([1]; Grade 3 (n = 24)): 2 (8.3) patients (%) | Febrile neutropenia, Number of patients (%) ([1]; Grade 3 (n = 24)): 2 (8.3) patients (%) | Neutropenia, Number of patients (%) ([1]; Grade 3 (n = 24)): 3 (12.5) patients (%) | Pneumonia, Number of patients (%) ([1]; Grade 3 (n = 24)): 0 patients (%) | Thrombocytopenia, Number of patients (%) ([1]; Grade 3 (n = 24)): 4 (16.7) patients (%) | Anemia, Number of patients (%) ([1]; Grade 4 (n = 24)): 0 patients (%) | Anorexia, Number of patients (%) ([1]; Grade 4 (n = 24)): 0 patients (%) | Fatigue, Number of patients (%) ([1]; Grade 4 (n = 24)): 0 patients (%) | Febrile neutropenia, Number of patients (%) ([1]; Grade 4 (n = 24)): 0 patients (%) | Neutropenia, Number of patients (%) ([1]; Grade 4 (n = 24)): 5 (20.8) patients (%) | Pneumonia, Number of patients (%) ([1]; Grade 4 (n = 24)): 1 (4.2) patients (%) | Thrombocytopenia, Number of patients (%) ([1]; Grade 4 (n = 24)): 3 (12.5) patients (%) | Anemia, Number of patients (%) ([1]; Total grade 3 and 4 (n = 24)): 4 (16.7) patients (%) | Anorexia, Number of patients (%) ([1]; Total grade 3 and 4 (n = 24)): 2 (8.3) patients (%) | Fatigue, Number of patients (%) ([1]; Total grade 3 and 4 (n = 24)): 2 (8.3) patients (%) | Febrile neutropenia, Number of patients (%) ([1]; Total grade 3 and 4 (n = 24)): 2 (8.3) patients (%) | Neutropenia, Number of patients (%) ([1]; Total grade 3 and 4 (n = 24)): 8 (33.3) patients (%) | Pneumonia, Number of patients (%) ([1]; Total grade 3 and 4 (n = 24)): 1 (4.2) patients (%) | Thrombocytopenia, Number of patients (%) ([1]; Total grade 3 and 4 (n = 24)): 7 (29.2) patients (%) | Cmax ([3]; 187.5 mg/m^2 iv, n=3): 9553 ng/mL | Terminal half-life ([3]; 187.5 mg/m^2 iv, n=3): 7.3 h | Cmax ([3]; 250 mg/m^2 iv, n=3): 8062 ng/mL | Terminal half-life ([3]; 250 mg/m^2 iv, n=3): 5.7 h | Cmax ([3]; 312.5 mg/m^2 iv, n=4): 12 782 ng/mL | Terminal half-life ([3]; 312.5 mg/m^2 iv, n=4): 6.6 h
